Reference: ChEMBL document CHEMBL4024803, “New Steroidal 4-Aminoquinolines Antagonize Botulinum Neurotoxin Serotype A in Mouse Embryonic Stem Cell Derived Motor Neurons in Postintoxication Model” (J Med Chem, 2018)
In brackets after ≈: the same amount, converted by molar mass.

Experiments:
[1] = Octanol/TBS buffer distribution co-efficient, […] by shake flask method; format: physicochemical; conditions: octanol/water
[2] = tested on: Liver; test: Half life in mouse liver microsomes; format: ADME, microsome
Procedure, shortened: (§1)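 Substrate-depletion assay: compound incubated with human or mouse liver microsomes for 1 h at 37°C. Half-life and intrinsic clearance derived from compound loss.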

[3] = tested on: Mus musculus; test: Toxicity in mouse assessed as effect on behavior at 160 mg/kg, po administered for 3 days measured 2 times a day for 30 days; format: organism-based; conditions: in vivo, 720 h
Procedure, shortened: (§2)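 Groups of five healthy mice were dosed per os for three consecutive days, suspended in 0.5% hydroxyethylcellulose–0.1% Tween 80. Behaviour and appearance were monitored twice daily for 30 days, with survival assessed at 30 days. Non-toxic was defined as all 5 surviving with normal appearance and behaviour.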

[4] = tested on: Liver; test: Intrinsic clearance in human liver microsomes after 1 hr; format: ADME, microsome; procedure, shortened: as §1
[5] = Solubility of the compound at pH 7.4 by light scattering-based laser nephelometric method; format: physicochemical; conditions: buffer
Procedure, shortened: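 Solubility measured by laser nephelometry (light scattering), pH 7.4, n=3.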

[6] = tested on: Mus musculus; test: Cmax in mouse at 400 mg/kg, po by UPLC-MS/MS method; format: ADME, organism-based; design: dose 400 mg/kg, route oral; conditions: in vivo
Procedure, shortened: (§3)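 Single oral dose (400 mg/kg, 7 mice; 600 mg/kg, 6 mice), dissolved in DMSO and suspended in 0.5% hydroxyethylcellulose–0.1% Tween 80. Blood taken by cardiac puncture under chloroform, one mouse per time point, 15–120 min. Serum proteins precipitated with 2 volumes acetonitrile; analysed by UPLC-MS/MS against blank human serum calibration. Half-life read from the concentration–time curve.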

[7] = tested on: Mus musculus; test: Half life in mouse at 600 mg/kg, po by UPLC-MS/MS method; format: ADME, organism-based; conditions: in vivo; procedure, shortened: as §3
[8] = tested on: Mus musculus; test: Toxicity in mouse assessed as effect on appearance at 400 to 600 mg/kg, po administered as single dose measured 2 times a day for 30 days; format: organism-based; conditions: in vivo, 720 h
Procedure, shortened: (§4)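 Two groups of 5 healthy mice each received one oral dose, 400 or 600 mg/kg. Survival, appearance and behaviour were followed for 30 days. Non-toxic was defined as all 5 surviving with normal appearance and behaviour.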

[9] = target: Botulinum neurotoxin type A (Clostridium botulinum) (UniProt P0DPI0); test: Inhibition of Clostridium botulinum BoNT/A holotoxin-mediated SNAP-25 cleavage in mouse HBG3 cell-derived motor neurons assessed as full length of SNAP-25 at 20 uM treated at 60 mins post intoxication by Western blot method relative to control; design: scale not given: the % may be the effect or the level left
[10] = tested on: Mus musculus; test: Drug metabolism in mouse assessed as M+32 metabolite formation at 400 to 600 mg/kg, po by UPLC-MS/MS method; format: ADME, organism-based; conditions: in vivo
[11] = target: Botulinum neurotoxin type A (Clostridium botulinum) (UniProt P0DPI0); test: Inhibition of Clostridium botulinum BoNT/A holotoxin-mediated SNAP-25 cleavage in mouse HBG3 cell-derived motor neurons assessed as full length of SNAP-25 at 20 uM preincubated for 30 mins followed by intoxication measured after 4 hrs by Western blot method relative to control; design: scale not given: the % may be the effect or the level left
[12] = tested on: Mus musculus; test: AUC (0 to 120 mins) in mouse at 400 mg/kg, po by UPLC-MS/MS method; format: ADME, organism-based; design: dose 400 mg/kg, time < 2 hr, route oral; conditions: in vivo, 2 h
[13] = tested on: Mus musculus; test: Toxicity in mouse assessed as effect on appearance at 160 mg/kg, po administered for 3 days measured 2 times a day for 30 days; format: organism-based; conditions: in vivo, 720 h; procedure, shortened: as §2
[14] = Drug uptake in mouse serum at 400 mg/kg, po measured at 15 mins by UPLC-MS/MS method; format: ADME, organism-based; conditions: read-out: Drug uptake; procedure, shortened: as §3
[15] = target: Cytochrome P450 3A4 (Homo sapiens, UniProt P08684); test: Inhibition of CYP3A4 (unknown origin) using BFC as substrate; format: ADME
Cytochrome P450 3A4, sequence (P08684 whole entry): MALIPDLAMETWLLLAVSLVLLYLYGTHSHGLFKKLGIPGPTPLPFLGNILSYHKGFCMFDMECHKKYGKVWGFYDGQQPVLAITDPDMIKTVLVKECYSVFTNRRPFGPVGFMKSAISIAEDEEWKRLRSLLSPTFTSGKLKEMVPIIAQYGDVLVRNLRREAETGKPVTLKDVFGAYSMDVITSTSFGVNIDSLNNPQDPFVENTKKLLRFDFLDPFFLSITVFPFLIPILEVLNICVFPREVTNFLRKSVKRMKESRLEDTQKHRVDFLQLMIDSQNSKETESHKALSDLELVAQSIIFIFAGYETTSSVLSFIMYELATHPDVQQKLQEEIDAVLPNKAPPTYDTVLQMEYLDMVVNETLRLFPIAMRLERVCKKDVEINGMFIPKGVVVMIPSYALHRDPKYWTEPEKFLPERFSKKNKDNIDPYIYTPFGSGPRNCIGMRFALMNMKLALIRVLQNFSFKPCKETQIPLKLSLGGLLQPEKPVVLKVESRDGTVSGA
Procedure, shortened: (§5)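 Active CYP450 enzyme incubated at 37°C for a set time with a fluorogenic probe substrate (BQ, DBF or BFC for CYP3A4; CEC for CYP2C19; AMMC for CYP2D6). IC50 derived from net fluorescent signal.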

[16] = Apparent permeability across basolateral to apical side in MDCK cells expressing MDR1 after 1 hr; format: ADME, cell-based, Canis lupus familiaris; conditions: dog
Procedure, shortened: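 MDR1-transfected MDCK cell monolayer; compound applied to the basolateral compartment and incubated 1 h at 37°C. Apparent permeability measured in the B→A direction.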

[17] = Protein binding in mouse plasma at 600 mg/kg, po by ultra-centrifugation method; format: ADME, organism-based; conditions: read-out: PPB
[18] = tested on: Plasma; test: Protein binding in human plasma after 4 hrs by equilibrium dialysis method; format: ADME, cell-free
Procedure, shortened: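 Equilibrium dialysis against buffer, 4 h at 37°C with shaking. After incubation both chambers were matrix-matched and protein-precipitated with cold acetonitrile/water/formic acid containing internal standard. Supernatants were analysed by LC-MS/MS. % free = buffer-chamber / plasma-chamber concentration × 100.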

[19] = Drug uptake in mouse serum at 600 mg/kg, po measured at 60 mins by UPLC-MS/MS method; format: ADME, organism-based; conditions: read-out: Drug uptake; procedure, shortened: as §3
[20] = tested on: Liver; test: Half life in human liver microsomes; format: ADME, microsome; procedure, shortened: as §1
[21] = tested on: Mus musculus; test: Drug metabolism in mouse assessed as monoacetylated metabolite formation at 400 to 600 mg/kg, po by UPLC-MS/MS method; format: ADME, organism-based; conditions: in vivo
[22] = tested on: Mus musculus; test: Toxicity in mouse assessed as effect on survival at 400 to 600 mg/kg, po administered as single dose measured after 30 days; format: organism-based; conditions: in vivo, 720 h; procedure, shortened: as §4
[23] = tested on: Mus musculus; test: Drug metabolism in mouse assessed as M+16 metabolite formation at 400 to 600 mg/kg, po by UPLC-MS/MS method; format: ADME, organism-based; conditions: in vivo
[24] = tested on: Mus musculus; test: Toxicity in mouse assessed as effect on survival at 160 mg/kg, po administered for 3 days measured after 30 days; format: organism-based; conditions: in vivo, 720 h; procedure, shortened: as §2
[25] = Protein binding in mouse plasma at 400 mg/kg, po by ultra-centrifugation method; format: ADME, organism-based; conditions: read-out: PPB
[26] = target: Botulinum neurotoxin type A (Clostridium botulinum) (UniProt P0DPI0); test: Inhibition of Clostridium botulinum BoNT/A light chain at 20 uM using P39 as substrate preincubated for 10 mins followed by substrate addition measured after 10 mins by HPLC method relative to control
Procedure, shortened: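 Purified BoNT/A light chain (20 nM) with 0.2 mg/mL BSA in 50 mM HEPES pH 7.4, preincubated with compound for 10 min at room temperature. Cleavage fragments were separated by reversed-phase HPLC (214/280 nm). Percent inhibition was taken from fragment peak areas with vs without compound. Mean of three experiments.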

[27] = target: Botulinum neurotoxin type A (Clostridium botulinum) (UniProt P0DPI0); test: (§6) Inhibition of Clostridium botulinum BoNT/A light chain using P39 as substrate preincubated for 10 mins followed by substrate addition measured after 10 mins by HPLC method
[28] = target: T1, Botulinum neurotoxin type A (Clostridium botulinum, UniProt P0DPI0); test: as §6
[29] = target: Botulinum neurotoxin type A (Clostridium botulinum) (UniProt P0DPI0); test: (§7) Inhibition of Clostridium botulinum BoNT/A holotoxin-mediated SNAP-25 cleavage in mouse HBG3 cell-derived motor neurons preincubated for 30 mins followed by intoxication measured after 4 hrs by Western blot method
[30] = target: T1, Botulinum neurotoxin type A; test: as §7
[31] = target: Cytochrome P450 2C19 (Homo sapiens, UniProt P33261); test: Inhibition of CYP2C19 (unknown origin) using CEC as substrate; format: ADME; procedure, shortened: as §5
Cytochrome P450 2C19, sequence (P33261 whole entry): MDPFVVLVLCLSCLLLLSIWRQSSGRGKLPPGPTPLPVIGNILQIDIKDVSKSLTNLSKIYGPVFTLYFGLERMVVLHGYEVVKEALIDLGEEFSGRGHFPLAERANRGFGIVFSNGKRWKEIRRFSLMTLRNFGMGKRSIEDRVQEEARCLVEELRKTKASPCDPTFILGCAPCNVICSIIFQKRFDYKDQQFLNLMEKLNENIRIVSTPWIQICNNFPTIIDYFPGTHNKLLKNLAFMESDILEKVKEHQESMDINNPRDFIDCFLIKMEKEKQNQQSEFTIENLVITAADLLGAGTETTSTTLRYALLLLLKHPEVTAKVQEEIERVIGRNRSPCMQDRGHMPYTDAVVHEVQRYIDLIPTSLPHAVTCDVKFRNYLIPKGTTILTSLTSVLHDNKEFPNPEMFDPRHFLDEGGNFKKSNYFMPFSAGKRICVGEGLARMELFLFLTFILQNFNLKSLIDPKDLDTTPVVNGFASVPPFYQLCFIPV

[32] = target: Botulinum neurotoxin type A (Clostridium botulinum) (UniProt P0DPI0); test: Inhibition of Clostridium botulinum BoNT/A holotoxin-mediated SNAP-25 cleavage in mouse HBG3 cell-derived motor neurons assessed as full length of SNAP-25 at 10 uM preincubated for 30 mins followed by intoxication measured after 4 hrs by Western blot method relative to control; design: scale not given: the % may be the effect or the level left
[33] = Solubility of the compound by spectrofluorimetric detection-based shake-flask method; format: physicochemical
[34] = target: Cytochrome P450 2D6 (Homo sapiens, UniProt P10635); test: Inhibition of CYP2D6 (unknown origin) using AMMC as substrate; format: ADME; procedure, shortened: as §5
Cytochrome P450 2D6, sequence (P10635 whole entry): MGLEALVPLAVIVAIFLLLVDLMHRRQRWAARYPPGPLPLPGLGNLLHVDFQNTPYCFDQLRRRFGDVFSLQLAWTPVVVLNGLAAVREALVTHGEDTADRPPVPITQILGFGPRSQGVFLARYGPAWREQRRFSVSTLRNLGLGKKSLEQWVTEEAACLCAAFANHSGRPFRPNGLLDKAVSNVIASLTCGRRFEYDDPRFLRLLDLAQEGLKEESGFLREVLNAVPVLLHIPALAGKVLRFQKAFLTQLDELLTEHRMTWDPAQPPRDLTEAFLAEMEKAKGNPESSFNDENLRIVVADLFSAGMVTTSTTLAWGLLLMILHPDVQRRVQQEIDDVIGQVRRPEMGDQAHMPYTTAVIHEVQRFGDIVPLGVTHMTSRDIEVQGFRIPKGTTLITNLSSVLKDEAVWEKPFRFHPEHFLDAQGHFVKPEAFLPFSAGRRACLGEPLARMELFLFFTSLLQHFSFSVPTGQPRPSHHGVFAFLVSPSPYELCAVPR

## CC(=O)O[C@H]1C[C@H]2[C@@H]([C@H](OC(C)=O)C[C@@H]3C[C@H](N)CC[C@@]32C)[C@@H]2CC[C@H]([C@H](C)CCCNCCCCNc3ccnc4cc(Cl)ccc34)[C@@]12C
[1]
  logD: 2.07
[2]
  t1/2: > 1 h
[3]
  Activity: Non-Toxic
[4]
  CLH: < 23 µL/min/mg
[5]
  solubility kinetic: > 50 µg/mL
[6]
  Cmax: 7.8 µM
[7]
  t1/2: 0.383 h
[8]
  Activity: Non-Toxic
[9]
  Activity: 45%
[10]
  Drug metabolism: Metabolite_Notdetected
[11]
  Activity: 88%
[12]
  AUC: 253 µM·min
[13]
  Activity: Non-Toxic
[14]
  concentration at 0.25 h: 3.3 µM
[15]
  IC50: 1.4 µM
[16]
  Papp: 24.6 ×10⁻⁶ cm/s
[17]
  fraction unbound: < 0.01
[18]
  PPB: > 99%
[19]
  concentration at 1 h: 2.5 µM
[20]
  t1/2: > 1 h
[21]
  Drug metabolism: Metabolite_Notdetected
[22]
  Activity: Non-Toxic
[23]
  Drug metabolism: Metabolite_Notdetected
[24]
  Activity: Non-Toxic
[25]
  fraction unbound: < 0.01
[26]
  inhibition: 66%
[27]
  inhibition: Dose-dependent effect
[28]
  IC50: 4.5 µM
[29]
  inhibition: Dose-dependent effect
[30]
  IC50: 10 µM
[31]
  IC50: 5 µM
[32]
  Activity: 72%
[33]
  solubility thermodynamic: 640 µg/mL (≈ 902 µM)
[34]
  IC50: > 10 µM
